PubChem BioAssay AID652011 (Sanford-Burnham Center for Chemical Genomics, 2013)
“And” between values parts separate entries of the source, which are not always exact repeats. Identical values can stand only once.

target: Hypoxia-inducible factor 1-alpha (Homo sapiens) (UniProt Q16665); test: HIF-1a and HIF-2a reporter inhibitors, SAR follow-up, cell-based, luminescence, MIAPaCa-2, 786-0, panel (AID 652011); settings: MIAPaCa-2/PANC HIF reporter, luciferase luminescence, desferoxamine, overnight, HIF1a, run 2; at 99 µM (top of the series)
Sequence (Q16665 whole entry, looked up): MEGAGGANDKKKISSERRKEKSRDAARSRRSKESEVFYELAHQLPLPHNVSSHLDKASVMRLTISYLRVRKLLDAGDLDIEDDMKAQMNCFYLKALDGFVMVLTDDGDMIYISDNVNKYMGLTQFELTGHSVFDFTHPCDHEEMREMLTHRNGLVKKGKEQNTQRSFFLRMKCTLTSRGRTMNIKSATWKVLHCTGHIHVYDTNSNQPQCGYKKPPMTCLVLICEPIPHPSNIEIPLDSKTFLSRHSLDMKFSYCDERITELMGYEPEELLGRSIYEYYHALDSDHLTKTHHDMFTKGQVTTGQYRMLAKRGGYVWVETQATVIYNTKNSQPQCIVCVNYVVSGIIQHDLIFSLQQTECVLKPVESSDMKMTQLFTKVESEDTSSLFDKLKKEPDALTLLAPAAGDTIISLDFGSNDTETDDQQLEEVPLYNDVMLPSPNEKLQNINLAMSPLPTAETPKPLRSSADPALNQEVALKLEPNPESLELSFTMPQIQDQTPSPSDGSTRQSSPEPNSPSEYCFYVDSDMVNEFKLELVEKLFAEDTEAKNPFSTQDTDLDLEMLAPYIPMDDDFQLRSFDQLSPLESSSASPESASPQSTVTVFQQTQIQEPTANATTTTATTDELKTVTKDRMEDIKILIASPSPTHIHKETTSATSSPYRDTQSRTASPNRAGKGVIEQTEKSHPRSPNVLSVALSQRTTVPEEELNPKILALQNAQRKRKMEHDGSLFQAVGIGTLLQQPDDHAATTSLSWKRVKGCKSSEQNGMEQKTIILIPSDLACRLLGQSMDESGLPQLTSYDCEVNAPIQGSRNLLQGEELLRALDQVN
Method in brief: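 Probe or stimulus – desferoxamine stimulus · Times – overnight compound incubation at 37 °C, 10 min reagent · Doses – compounds from 10 mM and 0.3125 mM stocks, 1% DMSO final · Technique – luminescence, One-Glo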

Row | SMILES | inhibition
1 | CCOc1ccc(-c2noc(CCC(=O)O)n2)cc1 | 70.3%
2 | CN(C)C(=O)CCc1nc(-c2ccc(C(C)(C)C)cc2)no1 | -8.56% and -52.1%
3 | CC(C)(C)c1ccc(-c2noc(CCC(=O)NC3CC3)n2)cc1 | -29.7%
4 | CC(C)(C)c1ccc(-c2noc(CCC(=O)N3CCOCC3)n2)cc1 | -1.55%
5 | COC(=O)CCc1nc(-c2ccc(C(C)(C)C)cc2)no1 | 93.8%
6 | CC(C)(C)c1ccc(-c2noc(CCC(N)=O)n2)cc1 | 31.2% and -6.5%
7 | CCc1ccc(-c2noc(CCC(=O)NC)n2)cc1 | -34.1%
8 | COc1cccc(NC(=O)CCc2nc(-c3ccc(C(C)(C)C)cc3)no2)c1 | 81.2%
9 | CNC(=O)CCc1nc(-c2ccc(Cl)cc2)no1 | -33.8%
10 | CCCCc1ccc(-c2noc(CCC(=O)NC3CC3)n2)cc1 | 36%
11 | CCNC(=O)CCc1nc(-c2ccc(C(C)(C)C)cc2)no1 | 10.5% and -4.06%
12 | CCNC(=O)CCc1nc(-c2c(Cl)cccc2Cl)no1 | 28.8%
13 | CC(C)(C)c1ccc(-c2noc(CCC(=O)NC3CCCCC3)n2)cc1 | 55.9%
14 | CNC(=O)CCc1nc(-c2ccc(C(C)(C)C)cc2)no1 | 18.4%
15 | CC(C)(C)c1ccc(-c2noc(CCC(=O)NC3CCCC3)n2)cc1 | 81.4%
16 | CC(C)(C)c1ccc(-c2noc(CCC(=O)Nc3cccnc3)n2)cc1 | 85.6%

Row | SMILES | inhibition
17 | CCc1ccc(-c2noc(CCC(=O)NC3CC3)n2)cc1 | -49.4%
18 | CCNC(=O)CCc1nc(-c2ccccc2)no1 | -23.4%
19 | CCNC(=O)CCc1nc(-c2ccc(OCC)cc2)no1 | -42.2%
20 | CC(C)(C)NC(=O)CCc1nc(-c2ccc(C(C)(C)C)cc2)no1 | 96.7%
21 | CNC(=O)CCc1nc(-c2ccc(C)cc2)no1 | 20.3%
22 | CNC(=O)CCc1nc(-c2ccc(OC)cc2)no1 | -31.5%
23 | CCNC(=O)CCc1nc(-c2cccc(OC)c2)no1 | -31.4%
24 | CCNC(=O)CCc1nc(-c2ccc(C(C)C)cc2)no1 | -15.6%
25 | CC(C)CNC(=O)CCc1nc(-c2ccc(C(C)(C)C)cc2)no1 | 2.19%
26 | CC(C)(C)c1ccc(-c2noc(CCC(=O)NCc3ccco3)n2)cc1 | 93.7% and 85.5%
27 | COc1ccccc1NC(=O)CCc1nc(-c2ccc(C(C)(C)C)cc2)no1 | 81.3%
28 | CC(C)(C)c1ccc(-c2noc(CCC(=O)Nc3ccccc3)n2)cc1 | 60.5%
29 | CCNC(=O)CCc1nc(-c2ccc(CC)cc2)no1 | -31.3%
30 | CNC(=O)CCc1nc(-c2ccccc2)no1 | -20.8% and 17.9%
31 | CC(C)NC(=O)CCc1nc(-c2ccc(C(C)(C)C)cc2)no1 | 26.5%
